Experimental data: the RNAGym collection of RNA variant scans (doi:10.1126/science.aae0568)
Fewer inactive variants are shown than the library holds.

B1: tRNA (parent)
chain: GUUCCGUUGGCGUAAUGGUAACGCGUCUCCCUCCUAAGGAGAAGACUGCGGGUUCGAGUCCCGUACGGAACG

Variants of: B1
Assay: yeast fitness relative to wild type (ratio to wild type); higher = fitter; tRNA-Arg(CCU), competitive growth, 37 C, YPD
Summary of the method: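 Variants of the tRNA-Arg(CCU) gene, chemically synthesised with a 3% per-site mutation rate at 69 sites, were placed at the native genomic locus in Saccharomyces cerevisiae. The pooled strains were competed in YPD at 37°C for 24 hours in six parallel replicates. Gene amplicons from the start population and from each end population were read by 100-nucleotide paired-end sequencing. Darwinian fitness relative to wild type came from changes in genotype frequencies; genotypes needed ≥ 100 starting reads, and estimates < 0.5 were set to 0.5.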
C4A C22G C29U G68C gave a yeast fitness of no more than 0.5. With C4A G12C U19C C22U C24G A43U C61A the yeast fitness was no more than 0.5. For C4A C62U, the yeast fitness was 0.852. For C4A C62A, the yeast fitness was 0.675. In the case of C4A G18C C61U, the yeast fitness is reported as no more than 0.5. Work on C4A C22G C33G U54G yielded a yeast fitness of no more than 0.5. C4A G12A U16A G51A U54A showed a yeast fitness of 0.542. In the case of C4A C24G C62U A69C, the yeast fitness is reported as 0.567. C4A C24G G44C showed a yeast fitness of no more than 0.5. In the case of C4A C24A, the yeast fitness is reported as 0.595. In the case of C4A C30U U59A, the yeast fitness is reported as no more than 0.5. With C4A G12C U13G C30U G58C the yeast fitness was no more than 0.5. C4A C55U A57U U64G gave a yeast fitness of no more than 0.5. C4A C11G A69U gave a yeast fitness of no more than 0.5. Variant C4A G23A has a yeast fitness of 0.89. C4A G23C showed a yeast fitness of 0.77. Variant C4A C46U A57C has a yeast fitness of 0.529. In the case of C4A C31A U35C A45U A69U, the yeast fitness is reported as no more than 0.5. Variant C4A G18C C29A C31A A70C has a yeast fitness of no more than 0.5. C4A C33A C34U G39C U54A showed a yeast fitness of no more than 0.5. Variant C4A A69G has a yeast fitness of 0.904. For C4A A69U, the yeast fitness was 0.952. C4A A69C gave a yeast fitness of 0.863. C4A G56C C66U gave a yeast fitness of no more than 0.5. With C4A C29G G68C the yeast fitness was no more than 0.5. In the case of C4A C33U A36C A40G, the yeast fitness is reported as no more than 0.5. For C4A C5G G50A U53A C60U G63C, the yeast fitness was 0.614. C4A G18C C29A C31A A57G showed a yeast fitness of no more than 0.5. Variant C4A G10C G58A has a yeast fitness of 0.713. For C4A C22U G68A, the yeast fitness was no more than 0.5. With C4A G67U A69G the yeast fitness was 0.751. C4A C33A A65G gave a yeast fitness of no more than 0.5. C4A G6A A65U showed a yeast fitness of 0.539. In the case of C4A G6A C29G A57G, the yeast fitness is reported as 0.535. With C4A G52C C62U the yeast fitness was no more than 0.5. C4A C11A A57G gave a yeast fitness of no more than 0.5. Work on C4A C27U U32C G48C yielded a yeast fitness of no more than 0.5. In the case of C4A G25C C29G G41A C49U A65G C66U, the yeast fitness is reported as no more than 0.5. C4A C66U A69C showed a yeast fitness of 0.585. For C4A G6A A14G A65G, the yeast fitness was no more than 0.5. C4A C24A G52C A57C U59A G63A showed a yeast fitness of no more than 0.5. Work on C4A C29U A37G G39C C49U G67A yielded a yeast fitness of no more than 0.5. C4A G17A C61A showed a yeast fitness of 0.534. With C4A G10C G63C A69U the yeast fitness was no more than 0.5. With C4A C11G C31A A42G the yeast fitness was no more than 0.5. For C4A C31U G51A A70G, the yeast fitness was no more than 0.5. C4A C29G A36U U53C gave a yeast fitness of no more than 0.5. For C4A C11G G18C C27G, the yeast fitness was no more than 0.5. In the case of C4A G25A A45U, the yeast fitness is reported as 0.593. C4A G52C C66U gave a yeast fitness of no more than 0.5. C4A C31G A40U U64A gave a yeast fitness of no more than 0.5. With C4A C5G C46G the yeast fitness was no more than 0.5. C4A C31U C61U gave a yeast fitness of no more than 0.5. With C4A G23A C33G G58C the yeast fitness was no more than 0.5. In the case of C4A G23A C24G, the yeast fitness is reported as no more than 0.5. With C4A C5G A20C A40U C61G the yeast fitness was no more than 0.5. Work on C4A C11G C31U G38C yielded a yeast fitness of 0.552. C4A G9A G44C G51A G58C U59A showed a yeast fitness of no more than 0.5. For C4A G17C G56A, the yeast fitness was no more than 0.5. Variant C4A G38A has a yeast fitness of 0.805. Variant C4A G23A U28A A57G has a yeast fitness of no more than 0.5. Variant C4A C5U C22G G44C has a yeast fitness of no more than 0.5. For C4A C29A C34A C62U, the yeast fitness was no more than 0.5. For C4A C11G C31A A42G C66A, the yeast fitness was no more than 0.5. For C4A C5G C66U, the yeast fitness was 0.538. C4A C5G C66G gave a yeast fitness of 0.597. C4A G39A G52C C55G showed a yeast fitness of no more than 0.5. Work on C4A G44C A57C yielded a yeast fitness of no more than 0.5. With C4A G10A U28A C55G the yeast fitness was no more than 0.5. Variant C4A C27U U28G C33G A36G C66U has a yeast fitness of 0.542. C4A C29U showed a yeast fitness of 0.763. Work on C4A C29G yielded a yeast fitness of 0.618. With C4A C11U U32A G38C U47A the yeast fitness was no more than 0.5. C4A G17A C27U C33U gave a yeast fitness of no more than 0.5. In the case of C4A G18A C27A A37C G56A G68U, the yeast fitness is reported as no more than 0.5. With C4A G44A C46U U53C C62U the yeast fitness was no more than 0.5. Variant C4A C27U C33U A36U G63C has a yeast fitness of no more than 0.5. C4A C31G A45G G50C G63A showed a yeast fitness of no more than 0.5. Work on C4A C29U A65G yielded a yeast fitness of no more than 0.5. With C4A C5U G39C A42C G52C C62U the yeast fitness was no more than 0.5. C4A C11A C29G A40G showed a yeast fitness of 0.574. In the case of C4A C11G U19G U53C, the yeast fitness is reported as 0.698. With C4A C22U U59A the yeast fitness was no more than 0.5. Variant C4A G25A A40C A65C has a yeast fitness of no more than 0.5. C4A G23A C30U C31G A40C gave a yeast fitness of no more than 0.5. C4A G23C A65G gave a yeast fitness of 0.569. With C4A C5G U54A C62U the yeast fitness was 0.536. Variant C4A C24A A42G U59A has a yeast fitness of no more than 0.5. Variant C4A C5A A43G has a yeast fitness of 0.529. Work on C4A G17A G41A yielded a yeast fitness of 0.525. C4A G63A A65U gave a yeast fitness of no more than 0.5. For C4A C33U A57G C66G, the yeast fitness was no more than 0.5. For C4A G23A C31G A40C G48C C66A, the yeast fitness was no more than 0.5. With C4A C29U C31U U54G A65U G67A the yeast fitness was no more than 0.5. Work on C4A G44A C49U U54G C66U A70C yielded a yeast fitness of 0.503. Work on C4A U7A C31A yielded a yeast fitness of 0.678. In the case of C4A C30U U54A, the yeast fitness is reported as no more than 0.5. Variant C4A G18A U59G has a yeast fitness of 0.657. C4A G6A G23A C49A U59C C62U A65U A70C gave a yeast fitness of no more than 0.5. C4A G6A C11A C22U C29U C55A showed a yeast fitness of no more than 0.5. With C4A U7A the yeast fitness was 0.679. With C4A C27G A37C A45U U47C the yeast fitness was no more than 0.5. Work on C4A G23C G50A A57G yielded a yeast fitness of 0.62. C4A G23C C31U C34G A43G A45C A57U showed a yeast fitness of no more than 0.5. For C4A C27U, the yeast fitness was 0.901. C4A C27G gave a yeast fitness of 0.674. In the case of C4A C27A, the yeast fitness is reported as 0.798. C4A C27G U32C A36G A57G G58A C62U A70U gave a yeast fitness of no more than 0.5. C4A C30G A40C C55A G58C A65U A70U showed a yeast fitness of no more than 0.5. C4A G25C U26A C61A gave a yeast fitness of no more than 0.5. C4A G25C showed a yeast fitness of 0.833. Work on C4A G17C A36U G39A A42C G50U G63A yielded a yeast fitness of 0.589. In the case of C4A G17A A42U C55G, the yeast fitness is reported as no more than 0.5. C4A G17A G51A C60G A70U gave a yeast fitness of no more than 0.5. With C4A G9C C31A G41A the yeast fitness was 0.773. With C4A C22G C49A C55U C66A A69C the yeast fitness was no more than 0.5. Variant C4A C31G C55A has a yeast fitness of 0.534. Work on C4A C29U A36G G52C yielded a yeast fitness of no more than 0.5. For C4A C22A G44C, the yeast fitness was no more than 0.5. Work on C4A C29G A57G U59A G68U A70G yielded a yeast fitness of 0.571. For C4A G9A C49A U53C, the yeast fitness was no more than 0.5. With C4A C31U U35C the yeast fitness was no more than 0.5. C4A C34U G38C C49G gave a yeast fitness of no more than 0.5. C4A C33A A40U A70G gave a yeast fitness of no more than 0.5. Work on C4A C34U G51C A57C yielded a yeast fitness of no more than 0.5. C4A G48A A65C gave a yeast fitness of 0.618. Variant C4A G23C C49U G58A A69C has a yeast fitness of 0.535. Variant C4A C61G G63A has a yeast fitness of no more than 0.5. C4A G17A G41A A57C showed a yeast fitness of no more than 0.5. With C4A C34G the yeast fitness was 0.563. C4A G9A gave a yeast fitness of 0.907. C4A C11G U19G A42G gave a yeast fitness of no more than 0.5. C4A C29G U47G U59G showed a yeast fitness of no more than 0.5. C4A C5G G51A C60U G67A gave a yeast fitness of no more than 0.5. Work on C4A G17A C62U yielded a yeast fitness of 0.556. For C4A C11U A40G, the yeast fitness was no more than 0.5. In the case of C4A C24A G67A, the yeast fitness is reported as no more than 0.5. In the case of C4A G39C G41C, the yeast fitness is reported as no more than 0.5. Variant C4A G9A C24U C30U A36G A57G G58A G63A has a yeast fitness of no more than 0.5. C4A G9A U16A A40G C46U showed a yeast fitness of no more than 0.5. Variant C4A C29U C31G C33A has a yeast fitness of no more than 0.5. Work on C4A C22G A37U U47A C62U yielded a yeast fitness of no more than 0.5. C4A C49A G58A gave a yeast fitness of no more than 0.5. For C4A G6C U8A A20C A21U C31A C33U C46U A57G, the yeast fitness was no more than 0.5. C4A G10A G23A C55G C60A showed a yeast fitness of no more than 0.5. C4A A65U C66A showed a yeast fitness of no more than 0.5. C4A G38C C55G A69C showed a yeast fitness of no more than 0.5. Work on C4A C11G U19G G56C yielded a yeast fitness of 0.528. For C4A C33U C60G, the yeast fitness was 0.601. With C4A C5G A20G A57U G68U the yeast fitness was no more than 0.5. C4A G17C G51C G58A gave a yeast fitness of no more than 0.5. For C4A C24G G44C A70U, the yeast fitness was no more than 0.5. Work on C4A G9A C22A C27G G56A yielded a yeast fitness of no more than 0.5. Work on C4A C22U U28C yielded a yeast fitness of no more than 0.5. C4A G6A C29G showed a yeast fitness of 0.549. In the case of C4A U7A C11U C31U U59A, the yeast fitness is reported as no more than 0.5. With C4A G25A C29A A37G G50C U59A the yeast fitness was no more than 0.5. C4A C5G A20C A40U showed a yeast fitness of 0.5. Work on C4A G12C U19C C24G A43U U54C C61A yielded a yeast fitness of no more than 0.5. In the case of C4A G17C G23C A45C A70G, the yeast fitness is reported as no more than 0.5. C4A G23A C31G A40C showed a yeast fitness of 0.52. For C4A C30G A40U C60G G63C, the yeast fitness was no more than 0.5. For C4A C34U A57U, the yeast fitness was no more than 0.5. Work on C4A G17C G50A G51A yielded a yeast fitness of no more than 0.5. C4A G17A G41A C61U G63U G68A showed a yeast fitness of no more than 0.5. Work on C4A G9A C22A C27G U53A A65G yielded a yeast fitness of no more than 0.5. In the case of C4A C5U G17A G52C, the yeast fitness is reported as 0.581.
